The results in this text go back to ChEMBL document CHEMBL3407360, “Proteasome inhibitors with pyrazole scaffolds from structure-based virtual screening” (J Med Chem, 2015).

Activity calls are given as the source filed them. The calls are words filed in the database; no cut-off is given here.

For test [1], the target named is T1, Proteasome Macropain subunit MB1 (Homo sapiens) (UniProt P28074).
T1 sequence (whole entry): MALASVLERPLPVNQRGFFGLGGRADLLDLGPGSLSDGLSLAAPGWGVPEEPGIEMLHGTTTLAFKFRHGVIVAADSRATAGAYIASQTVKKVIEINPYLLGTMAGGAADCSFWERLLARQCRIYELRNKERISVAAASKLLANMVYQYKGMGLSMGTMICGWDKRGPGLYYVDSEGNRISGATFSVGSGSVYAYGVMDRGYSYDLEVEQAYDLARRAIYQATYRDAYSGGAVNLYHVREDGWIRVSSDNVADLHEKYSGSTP
Kind of test: Inhibition of human 20S proteasome beta5 chymotrypsin-like activity using Ac-WLA-AMC as substrate preincubated for 30 mins before substrate addition measured over 90 mins by fluorescence assay.

Test [2] deals with T2, Proteasome component C5 (Homo sapiens) (UniProt P20618).
T2 sequence (whole entry): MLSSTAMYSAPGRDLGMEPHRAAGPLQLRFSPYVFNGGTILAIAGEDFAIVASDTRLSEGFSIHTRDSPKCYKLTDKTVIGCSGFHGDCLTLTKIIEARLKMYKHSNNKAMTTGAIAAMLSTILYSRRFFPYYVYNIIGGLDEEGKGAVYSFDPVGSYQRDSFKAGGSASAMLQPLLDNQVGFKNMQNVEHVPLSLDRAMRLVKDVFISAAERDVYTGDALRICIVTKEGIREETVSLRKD
The test is described as follows: Inhibition of human 20S proteasome beta1 caspase-like activity using Ac-nLPnLD-AMC as substrate preincubated for 30 mins before substrate addition measured over 90 mins by fluorescence assay. The method, boiled down:
(§1)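 Purified human 20S proteasome (CP or IP, 0.5 µg/mL) was preincubated with compound for 30 min at room temperature in 20 mM Tris-HCl, 0.5 mM EDTA, 0.035% SDS. Substrates were Ac-nLPnLD-AMC 100 µM for β1, Ac-PAL-AMC 100 µM for β1i, and Boc-LRR-AMC 200 µM for β2/β2i. AMC release was followed 90 min at room temperature, ex 360/em 460 nm.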

The species named for test [3] is Homo sapiens. Kind of test: Inhibition of human 20S proteasome beta2i trypsin-like activity using Boc-LRR-AMC as substrate preincubated for 30 mins before substrate addition measured over 90 mins by fluorescence assay. The method, boiled down: as §1
Test [4] can be described thus: Cytotoxicity against human H23 cells after 72 hrs. In kind it is functional, cell-based. As to conditions: NCI-H23, 72 h. The method, boiled down:
(§2)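 Adherent lines, growing in log phase in DMEM or RPMI 1640 with 10% FBS, were plated at 7,000–10,000 cells/well. Compound was added 24 h later at the final concentration. Viability was measured after 72 h by CellTiter Glo luminescence or CellTiter 96 Aqueous One absorbance.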

Another test has as its system NCI-H358. Kind of test: Cytotoxicity against human NCI-H358 cells after 72 hrs. In kind it is functional, cell-based. As to conditions: NCI-H358, 72 h. The method, boiled down: as §2
Test [5] has as its system RPMI-8226. Kind of test: Inhibition of 20S proteasome chymotrypsin-like in human RPMI8226 cell extracts using Suc-LLVY-AMC as substrate preincubated at 1 to 10 uM for 30 mins before substrate addition by fluorescence assay. Format: cell-free. The method, boiled down: (§3)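 Cytosolic extracts of RPMI 8226 cells served as the proteasome source in place of purified enzyme. Extracts were preincubated with compound, and hydrolysis of Suc-LLVY-AMC (CT-L), Z-LLE-AMC (C-L) or Boc-LRR-AMC (T-L) was read by AMC fluorescence at ex 360/em 460 nm.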

In test [6] the test system is RPMI-8226. Kind of test: Inhibition of 20S proteasome caspase-like in human RPMI8226 cell extracts using Z-LLE-AMC as substrate preincubated at 1 to 10 uM for 30 mins before substrate addition by fluorescence assay. Format: cell-free. The method, boiled down: as §3
The target of test [7] is Proteasome Macropain subunit (Homo sapiens) (UniProt P49721). Kind of test: Inhibition of human 20S proteasome beta2 trypsin-like activity using Boc-LRR-AMC as substrate preincubated for 30 mins before substrate addition measured over 90 mins by fluorescence assay. In short, it runs like this: as §1
Proteasome Macropain subunit (Homo sapiens), sequence (P49721 whole entry): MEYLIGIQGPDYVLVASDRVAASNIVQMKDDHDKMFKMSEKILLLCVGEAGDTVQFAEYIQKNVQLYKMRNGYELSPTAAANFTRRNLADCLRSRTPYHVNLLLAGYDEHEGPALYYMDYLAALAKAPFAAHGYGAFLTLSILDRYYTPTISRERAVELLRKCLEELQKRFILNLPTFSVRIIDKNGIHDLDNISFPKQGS
In test [8] the test system is RPMI-8226. The test is described as follows: Inhibition of 20S proteasome trypsin-like in human RPMI8226 cell extracts using Boc-LRR-AMC as substrate preincubated at 1 to 10 uM for 30 mins before substrate addition by fluorescence assay. In kind it is cell-free. The method, boiled down:
as §3

For test [9], the species on record is Homo sapiens. The test is described as follows: Inhibition of human 20S proteasome beta5i chymotrypsin-like activity using Ac-ANW-AMC as substrate preincubated for 30 mins before substrate addition measured over 90 mins by fluorescence assay.
The species entered for test [10] is Homo sapiens. Kind of test: Inhibition of human 20S proteasome beta1i chymotrypsin-like activity using Ac-PAL-AMC as substrate preincubated for 30 mins before substrate addition measured over 90 mins by fluorescence assay. In short, it runs like this: as §1

The IC50 is the concentration at which inhibition is half-maximal. A lower IC50 goes with greater potency in that assay. Consider `Cc1ccc(OS(=O)(=O)c2cccc(C(F)(F)F)c2)c(-c2cc(-c3ccccc3)n(CCN[C@@H]3CCNC3)n2)c1`, for which the inhibition result (in test [1]; in test [2]; with RPMI-8226 [5]; with RPMI-8226 [6]; in the test filed under Homo sapiens [9]; in the test listed under Homo sapiens [10]) was “Active” in each case. Moreover, the inhibition entry (in the test filed under Homo sapiens [3]; in test [7]; with RPMI-8226 [8]) was “inactive” throughout. For the same molecule, the IC50 (in [4]; in the test on NCI-H358) was 7 µM in each case.
